Data set [1] deals with Estrogen receptor beta (Homo sapiens) (UniProt Q92731). The data set is described as follows: Relative binding affinity for Estrogen receptor beta.
Data set [2] can be described thus: Octanol-water partition coefficient (logP) of the compound measured by RP-HPLC. The format is physicochemical. The method, boiled down:
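Reverse-phase HPLC capacity factors measured in an organic phase of 85%-60% methanol containing 0.25% octanol, against an aqueous phase of 0.15% n-decylamine in 0.02 M MOPS pH 7.4 made with octanol-saturated water. Extrapolated to 100% aqueous to give kNw. log Po/w = 0.13418 + 0.98452 log kNw.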

The structures appear in SMILES notation.

Estrogen receptor beta (Homo sapiens), sequence (Q92731 whole entry): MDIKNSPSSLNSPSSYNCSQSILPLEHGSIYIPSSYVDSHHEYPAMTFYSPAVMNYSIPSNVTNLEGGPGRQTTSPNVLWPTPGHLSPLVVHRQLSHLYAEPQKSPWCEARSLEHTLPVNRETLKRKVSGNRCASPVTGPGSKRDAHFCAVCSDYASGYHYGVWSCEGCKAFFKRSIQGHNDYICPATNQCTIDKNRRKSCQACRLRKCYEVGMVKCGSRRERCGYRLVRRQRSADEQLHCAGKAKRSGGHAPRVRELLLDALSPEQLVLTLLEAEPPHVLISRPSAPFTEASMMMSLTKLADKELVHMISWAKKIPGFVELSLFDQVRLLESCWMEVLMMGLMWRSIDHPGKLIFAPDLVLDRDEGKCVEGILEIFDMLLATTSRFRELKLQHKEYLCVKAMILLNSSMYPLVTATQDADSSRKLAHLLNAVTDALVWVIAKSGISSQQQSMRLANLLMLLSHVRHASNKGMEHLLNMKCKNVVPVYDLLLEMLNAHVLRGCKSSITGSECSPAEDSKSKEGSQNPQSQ

For `CC/C(=C(/c1ccc(O)cc1)c1ccc(OCCN(C)C)cc1)c1ccccc1` [listing 1 of 3 here], in data set [1], the relative binding affinity (RBA) is 18.5.
In general, logP refers to the decadic logarithm of the partition coefficient of the neutral form, usually between octanol and water. Low values mean a more hydrophilic compound, high ones a more lipophilic compound. Consider `CC/C(=C(/c1ccc(O)cc1)c1ccc(OCCN(C)C)cc1)c1ccccc1` [listing 2 of 3 here], for which the log partition coefficient (logP) in data set [2] stood at 3.2.
Still for that read-out and setting: the result for `CC/C(=C(/c1ccc(O)cc1)c1ccc(OCCN(C)C)cc1)c1ccccc1` [listing 3 of 3 here] reads 3.4.
`C[C@]12CC[C@@H]3c4ccc(O)cc4CC[C@H]3[C@@H]1CC[C@@H]2O` [ESTRADIOL] yielded a relative binding affinity (RBA) in data set [1] of 100. Further, in data set [2], the logP worked out at 3.5.

For the origin of these results see ChEMBL document CHEMBL1143594, “Selective estrogen receptor modulators in the ruthenocene series. Synthesis and biological behavior” (J Med Chem, 2005).
